# Where two headings read alike, the source gives them in different places.
# Legend:
# GFP-Stat3α = GFP-Stat3α (Homo sapiens, UniProt P40763); format: cell-based
# Stat3 phosphorylation [1] = assay: Phosphoflow assay, G-CSF stimulated Stat3 phosphorylation in Kasumi-1 cells; format: cell-based; conditions: read-out: IC50 G-CSF stimulated Stat3 phosphorylation, Mean ± SEM, n ≥ 2, G-CSF 10 ng/ml 15′
# MDA-MB-231 cells = assay: Anchorage independent growth; format: cell-based, human
# MEF/GFP-Stat3α cells = assay: Anchorage-independent colony growth and MTT viability of MEF/GFP-Stat3α cells; format: cell-based; conditions: 3μM of PL
# In short: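 Stat3−/− MEFs stably expressing GFP-Stat3α were grown under anchorage-independent conditions with increasing doses of test compound, then photographed. Mean colony number from duplicate wells was taken as a percentage of DMSO-treated cells. Viability by MTT was also expressed relative to DMSO-treated cells. IC50 values were fitted against log concentration.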
# Stat3 phosphorylation [2] = assay: Constitutive Stat3 phosphorylation in breast cancer cell lines; format: cell-based, human; conditions: for IC50: read-out: IC50 Constitutive Stat3 phosphorylation, Mean ± SEM, n ≥ 2
# MCF-12A = assay: Anchorage independent growth; format: cell-based
# GFP+ SUM159PT cells = format: cell-based; conditions: PL 3 and 10 μM
# In short: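 SUM159PT cells carrying a lentiviral Stat3-GFP reporter (GFP driven by four M67 repeats) were grown as xenografts in pre-cleared mammary glands of SCID/Beige mice. Excised tumors were digested to single cells and FACS-sorted into GFP+ and GFP− populations. Mammosphere formation efficiency was then assayed in MEGM+ without or with test compound.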
# ZR-75-1 = assay: Anchorage independent growth; format: cell-based
# MC1 = assay: Mammosphere assay, patient-derived xenograft cells; format: cell-based, human; conditions: read-out: IC50 Mammosphere assay, Mean ± SEM, n ≥ 2
# In short: (§1)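 Patient-derived breast tumors serially grown in SCID/Beige mouse fat pad were excised, minced, collagenase-digested, mesh-filtered and suspended as single cells in MEGM+. Cells were plated in serum-free, growth-factor-enriched medium in low-attachment plates ± test compound (0/0.1/0.3/1/3/10/100 μM), fed twice weekly, and counted by automated colony counter after 5–12 days. Percent of untreated colony number was fitted for IC50.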
# MCF-7 = assay: Anchorage independent growth; format: cell-based, human
# [3] = target: glutathione S-transferase pi 1 (GSTP1); conditions: read-out: IC50 for GSTP1 inhibition; cited from earlier work
# Hs 578T cells = assay: Anchorage independent growth; format: cell-based, human; conditions: read-out: IC50 Anchorage independent growth (MTT), Mean ± SEM, n ≥ 2
# In short: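 Cells grown in triplicate in ultra-low-attachment 96-well plates in complete DMEM ± test compound (0/0.1/0.3/1/3/10/100 μM) for 48–72 hrs. Viable cells were quantitated by MTT. Relative % viability was calculated as treated ÷ untreated × 100 and plotted against log concentration. IC50 was derived from ≥2 replicate experiments.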
# [4] = system: MDA-MB-468 tumor xenografts; assay: Human breast cancer cell line xenograft assay, tumor growth; format: in vivo, nude mice; conditions: 15 mg/Kg body weight/day IP, 21 days; p < 0.05
# Stat3-regulated genes [5] = assay: Quantitative RT-PCR of Stat3-regulated genes in MDA-MB-468 cells; format: cell-based, human; conditions: 30 μM, 6–8 hr
# MDA-MB-468 cells = assay: Anchorage independent growth; format: cell-based, human
# Stat3-regulated genes [6] = assay: mRNA of Stat3-regulated genes in MDA-MB 468 xenograft tumors; format: in vivo, nude mice; conditions: 15 mg/Kg; vs vehicle; p<0.05; listed as PL
# In short: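 mRNA levels of Stat3-regulated genes were measured by Q-RT-PCR in excised tumors from nude mice bearing subcutaneous MDA-MB-468 xenografts. Mice had been treated i.p. with test compound 15 mg/Kg in DMSO or with vehicle, 5 days/week for 3 weeks. Values were normalized to β-actin and compared against vehicle-treated tumors.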
# MCF 10A = assay: Anchorage independent growth; format: cell-based
# Sum159PT = assay: Anchorage independent growth; format: cell-based
# MDA-MB-453 = assay: Anchorage independent growth; format: cell-based
# T-47D = assay: Anchorage independent growth; format: cell-based, human
# cleaved caspase 3 = assay: Cleaved caspase 3 in MDA-MB-468 cells; format: cell-based, human; conditions: PL 30μM, 12 hrs
# In short: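 MDA-MB-468 cells were exposed to 30 μM test compound and sampled over 15 min to 24 h. Cleaved caspase 3 and GAPDH were measured in whole protein by Luminex bead immunoassay. GAPDH-normalized active caspase 3 was expressed as a percentage of the pre-treatment value.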
# Toxicity in mice = format: in vivo; conditions: up to a dose of 30 mg/Kg/day for 14 days
# BCM-2665 = assay: Mammosphere assay, patient-derived xenograft cells; format: cell-based, human; conditions: read-out: IC50 Mammosphere assay, Mean ± SEM, n ≥ 2
# In short: as §1
# [7] = read-out: Anchorage Independent Growth IC50, 16 hrs
# [8] = read-out: Anchorage independent Growth IC50, 80 hrs, no sensitivity taken as 100 μM
# [9] = read-out: Anchorage independent Growth IC50, 80 hrs
# GFP-Stat3α, sequence (P40763 whole entry): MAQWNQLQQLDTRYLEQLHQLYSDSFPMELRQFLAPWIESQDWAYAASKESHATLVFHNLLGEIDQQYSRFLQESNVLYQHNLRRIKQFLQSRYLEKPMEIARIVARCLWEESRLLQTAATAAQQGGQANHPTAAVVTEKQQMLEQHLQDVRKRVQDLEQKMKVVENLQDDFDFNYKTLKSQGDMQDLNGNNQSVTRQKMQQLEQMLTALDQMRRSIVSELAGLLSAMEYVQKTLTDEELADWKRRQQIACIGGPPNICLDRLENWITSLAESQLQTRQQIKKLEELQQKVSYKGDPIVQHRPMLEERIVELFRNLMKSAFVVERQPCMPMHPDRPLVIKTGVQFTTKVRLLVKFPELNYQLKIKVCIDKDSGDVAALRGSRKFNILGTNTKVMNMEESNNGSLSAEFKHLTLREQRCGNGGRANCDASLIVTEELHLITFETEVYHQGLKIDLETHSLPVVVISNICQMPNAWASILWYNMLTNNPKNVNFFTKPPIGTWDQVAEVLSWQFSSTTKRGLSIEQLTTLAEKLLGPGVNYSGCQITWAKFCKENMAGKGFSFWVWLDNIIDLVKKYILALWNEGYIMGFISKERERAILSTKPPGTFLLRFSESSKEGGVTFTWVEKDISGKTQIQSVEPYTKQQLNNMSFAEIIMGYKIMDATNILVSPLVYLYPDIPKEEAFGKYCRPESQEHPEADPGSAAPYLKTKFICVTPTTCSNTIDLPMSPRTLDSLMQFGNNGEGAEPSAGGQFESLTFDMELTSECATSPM
compound,measurement,setting,value
"O=C1C=CC(=O)c2c1ccc1c2ccc2ccccc21 [chrysene 1,4 quinone]",IC50,GFP-Stat3α,10 µM
"COc1cc(/C=C/C(=O)N2CCC=CC2=O)cc(OC)c1OC [Piperlongumine, piperlongumine]",IC50,Stat3 phosphorylation [1],3.7 ± 1.7 µM
same,IC50,"MDA-MB-231 cells; read-out: Anchorage Independent Growth IC50, 16 hrs, MDA-MB-231",9.2 µM
same,IC50,"MDA-MB-231 cells; read-out: Anchorage independent Growth IC50, 80 hrs, MDA-MB-231",0.3 µM
same,IC50,"MDA-MB-231 cells; read-out: IC50 Anchorage independent growth (MTT), MDA-MB 231, Mean ± SEM, n ≥ 2",1.2 ± 1.8 µM
same,spheroid colony formation,MEF/GFP-Stat3α cells,completely abrogating
same,"effect on levels of total Stat3 or pStat1, pStat5 and total Stat1","Stat3 phosphorylation [2]; MDA-MB-231 and MDA-MB-468 (pStat1, pStat5, total Stat1 in MDA-MB-468)",without substantially affecting
same,reduction of pStat3 levels at 15 min,"Stat3 phosphorylation [2]; MDA-MB-468, PL 30 μM",> 50%
same,time of maximal reduction of pStat3,"Stat3 phosphorylation [2]; MDA-MB-468, PL 30 μM",≤ 30 min
same,pStat3 levels in the GFP+ cells,"Stat3 phosphorylation [2]; Sum159PT xenograft-derived GFP+ cells, increasing doses of PL",decreased
same,IC50,Stat3 phosphorylation [2]; MDA-MB 231,0.4 ± 0.5 µM
same,IC50,Stat3 phosphorylation [2]; MDA-MB 468,2.8 ± 2.1 µM
same,IC50,MCF-12A; [7],16.2 µM
same,IC50,MCF-12A; [8],> 100 µM
same,mammosphere formation by GFP+ cells,GFP+ SUM159PT cells,completely inhibited
same,IC50,ZR-75-1; [7],80.6 µM
same,IC50,ZR-75-1; [9],0.8 µM
same,IC50,MC1,4.2 ± 2.3 µM
same,IC50,MCF-7; [7],7 µM
same,IC50,MCF-7; [9],3.6 µM
same,IC50,[3],~100 µM
same,IC50,Hs 578T cells,0.2 ± 0.1 µM
same,reduction of tumor weight,[4],> 50%
same,increase of FAS (CD95) mRNA,Stat3-regulated genes [5],two fold
same,IC50,"MDA-MB-468 cells; read-out: Anchorage Independent Growth IC50, 16 hrs, MDA-MB-468",2.8 µM
same,IC50,"MDA-MB-468 cells; read-out: Anchorage independent Growth IC50, 80 hrs, MDA-MB-468",0.9 µM
same,IC50,"MDA-MB-468 cells; read-out: IC50 Anchorage independent growth (MTT), MDA-MB 468, Mean ± SEM, n ≥ 2",4.6 ± 4.8 µM
same,reduction of β-actin-normalized BcL-xL mRNA in tumors,Stat3-regulated genes [6],~ 50%
same,reduction of β-actin-normalized Survivin mRNA in tumors,Stat3-regulated genes [6],~ 50%
same,IC50,"MCF 10A; read-out: Anchorage Independent Growth IC50, 16 hrs, no sensitivity taken as 100 μM",> 100 µM
same,IC50,MCF 10A; [8],> 100 µM
same,IC50,Sum159PT; [7],12.9 µM
same,IC50,Sum159PT; [9],0.8 µM
same,IC50,MDA-MB-453; [7],15.5 µM
same,IC50,MDA-MB-453; [9],1.7 µM
same,IC50,T-47D; [7],42 µM
same,IC50,T-47D; [9],0.3 µM
same,increase of caspase 3 cleavage compared to earlier time points,cleaved caspase 3,~ 12 fold
same,toxicity in mice,Toxicity in mice,non-toxic
same,IC50,BCM-2665,0.1 µM
